Assay results from ChEMBL document CHEMBL1208666, “Novel 6,8-dibromo-4(3H)quinazolinone derivatives of anti-bacterial and anti-fungal activities” (2010).
Values after ≈ are worked out from the molar mass of the structure shown. Active and inactive are the calls of the source. The rule behind the calls is not given here.

Experiments:
[1] = tested on: Listeria monocytogenes; test: Antibacterial activity against Listeria monocytogenes at 100 ug/ml after 24 hrs by paper disc diffusion technique; type: functional; details: read-out: IZ
In short: (§1)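 Paper disc diffusion on Mueller Hinton agar, autoclaved at 120 °C for 30 min. Medium at 40–50 °C was seeded at 1 ml/100 ml with a 10^5 cfu/ml suspension matched to 0.9 McFarland. It was poured 3–4 mm deep, and discs with compound in DMSO were laid on it. Plates were pre-incubated 1 h at room temperature, then 37 °C for 24 h. The inhibition zone was measured.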

[2] = tested on: Salmonella typhimurium; test: Antibacterial activity against Salmonella Typhimurium after 24 hrs by agar streak dilution method; type: functional, Salmonella enterica subsp. enterica serovar Typhimurium; details: Salmonella enterica
In short: (§2)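 Agar streak dilution on Mueller Hinton agar. Compound stock in DMSO was added in graded amounts to molten sterile agar at 40–50 °C. This was poured 3–4 mm deep and left to solidify. Bacterial suspension of about 10^5 cfu/ml was applied to the serially diluted plates. Plates were incubated at 37 °C for 24 h to read the MIC. Strains were food-poisoning isolates from animal byproducts.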

[3] = tested on: Aspergillus flavus; test: Antifungal activity against Aspergillus flavus at 100 ug/ml after 48 hrs by paper disc diffusion technique; type: functional; details: for zone of inhibition at 100 µg/mL: read-out: IZ
In short: (§3)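 Paper disc diffusion on Sabouraud dextrose agar, autoclaved at 120 °C for 30 min. Medium at 40–50 °C was seeded at 1 ml/100 ml with a 10^5 cfu/ml fungal suspension matched to 0.9 McFarland. It was poured 3–4 mm deep, and compound discs in DMSO were applied. Plates were pre-incubated 1 h at room temperature, then 28 °C for 48 h. The inhibition zone was recorded.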

[4] = tested on: Pseudomonas aeruginosa; test: Antibacterial activity against Pseudomonas aeruginosa at 100 ug/ml after 24 hrs by paper disc diffusion technique; type: functional; details: read-out: IZ; in short: as §1
[5] = tested on: Bacillus cereus; test: Antibacterial activity against Bacillus cereus after 24 hrs by agar streak dilution method; type: functional; in short: as §2
[6] = tested on: Staphylococcus aureus; test: Antibacterial activity against Staphylococcus aureus after 24 hrs by agar streak dilution method; type: functional; in short: as §2
[7] = tested on: Candida albicans; test: Antifungal activity against Candida albicans after 48 hrs by agar streak dilution method; type: functional
In short: (§4)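 Fungal MIC by agar streak dilution on Sabouraud dextrose agar. Compound stock in DMSO was added in graded amounts to molten sterile medium at 40–50 °C. This was poured 3–4 mm deep and left to solidify. Fungal suspension of about 10^5 cfu/ml was applied to the serially diluted plates. Plates were incubated at 37 °C for 48 h.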

[8] = tested on: Staphylococcus aureus; test: Antibacterial activity against Staphylococcus aureus at 100 ug/ml after 24 hrs by paper disc diffusion technique; type: functional; details: read-out: IZ; in short: as §1
[9] = tested on: Candida albicans; test: Antifungal activity against Candida albicans at 100 ug/ml after 48 hrs by paper disc diffusion technique; type: functional; details: for zone of inhibition at 100 µg/mL: read-out: IZ; in short: as §3
[10] = tested on: Escherichia coli; test: Antibacterial activity against Escherichia coli O157 after 24 hrs by agar streak dilution method; type: functional; details: O157, 24 h
[11] = tested on: Bacillus cereus; test: Antibacterial activity against Bacillus cereus at 100 ug/ml after 24 hrs by paper disc diffusion technique; type: functional; details: read-out: IZ; in short: as §1
[12] = tested on: Escherichia coli; test: Antibacterial activity against Escherichia coli O157 at 100 ug/ml after 24 hrs by paper disc diffusion technique; type: functional; details: O157, 24 h, read-out: IZ
[13] = tested on: Salmonella typhimurium; test: Antibacterial activity against Salmonella Typhimurium at 100 ug/ml after 24 hrs by paper disc diffusion technique; type: functional, Salmonella enterica subsp. enterica serovar Typhimurium; details: Salmonella enterica, read-out: IZ; in short: as §1
[14] = tested on: Listeria monocytogenes; test: Antibacterial activity against Listeria monocytogenes after 24 hrs by agar streak dilution method; type: functional; in short: as §2
[15] = tested on: Pseudomonas aeruginosa; test: Antibacterial activity against Pseudomonas aeruginosa after 24 hrs by agar streak dilution method; type: functional; in short: as §2
[16] = tested on: Aspergillus flavus; test: Antifungal activity against Aspergillus flavus after 48 hrs by agar streak dilution method; type: functional; in short: as §4

Row | Compound | zone of inhibition at 100 µg/mL [1] | MIC [2] | inhibition zone (IZ) [3] | zone of inhibition at 100 µg/mL [4] | MIC [5] | MIC [6] | MIC [7] | zone of inhibition at 100 µg/mL [8] | zone of inhibition at 100 µg/mL [9] | MIC [10] | zone of inhibition at 100 µg/mL [11] | zone of inhibition at 100 µg/mL [12] | zone of inhibition at 100 µg/mL [13] | MIC [14] | MIC [15] | zone of inhibition at 100 µg/mL [3] | MIC [16] | inhibition zone (IZ) [9]
1 | O=C(N/N=C/c1ccco1)c1ccc(-n2c(-c3ccccc3)nc3c(Br)cc(Br)cc3c2=O)cc1 | 11 mm | 5 µg/mL (≈ 8.44 µM) | inactive | 8 mm | 50 µg/mL (≈ 84.4 µM) | 20 µg/mL (≈ 33.8 µM) | 25 µg/mL (≈ 42.2 µM) | 13 mm | 12 mm | > 50 µg/mL | 12 mm | 9 mm | 16 mm | > 50 µg/mL | > 50 µg/mL |  |  | 
2 | O=C(NN1C(=O)c2ccccc2C1=O)c1ccc(-n2c(-c3ccccc3)nc3c(Br)cc(Br)cc3c2=O)cc1 | 10 mm | > 50 µg/mL |  | 11 mm | 5.5 µg/mL (≈ 8.54 µM) | > 50 µg/mL | 50 µg/mL (≈ 77.6 µM) | 10 mm | 9 mm | 50 µg/mL (≈ 77.6 µM) | 16 mm | 11 mm | 11 mm | > 50 µg/mL | > 50 µg/mL | 25 mm | 0.39 µg/mL (≈ 0.605 µM) | 
3 | O=C(N/N=C/c1ccc(Cl)c(Cl)c1)c1ccc(-n2c(-c3ccccc3)nc3c(Br)cc(Br)cc3c2=O)cc1 | 13 mm | 50 µg/mL (≈ 74.5 µM) |  | 14 mm | 1.56 µg/mL (≈ 2.32 µM) | 25 µg/mL (≈ 37.2 µM) | 25 µg/mL (≈ 37.2 µM) | 14 mm | 11 mm | 25 µg/mL (≈ 37.2 µM) | 17 mm | 14 mm | 11 mm | 25 µg/mL (≈ 37.2 µM) | 25 µg/mL (≈ 37.2 µM) | 12 mm | 19 µg/mL (≈ 28.3 µM) | 
4 | OC(Cn1cncn1)(Cn1cncn1)c1ccc(F)cc1F [FLUCONAZOLE] |  |  |  |  |  |  | 1.56 µg/mL (≈ 5.09 µM) |  | 18 mm |  |  |  |  |  |  | 22 mm | 0.78 µg/mL (≈ 2.55 µM) | 
5 | O=C(N/N=C/c1ccc2ccccc2c1)c1ccc(-n2c(-c3ccccc3)nc3c(Br)cc(Br)cc3c2=O)cc1 | 16 mm | 50 µg/mL (≈ 76.6 µM) |  | 13 mm | 50 µg/mL (≈ 76.6 µM) | 25 µg/mL (≈ 38.3 µM) | 25 µg/mL (≈ 38.3 µM) | 14 mm | 13 mm | 25 µg/mL (≈ 38.3 µM) | 12 mm | 13 mm | 12 mm | 3.12 µg/mL (≈ 4.79 µM) | 25 µg/mL (≈ 38.3 µM) | 26 mm | 0.39 µg/mL (≈ 0.598 µM) | 
6 | O=C(NN1C(=O)C=CC1=O)c1ccc(-n2c(-c3ccccc3)nc3c(Br)cc(Br)cc3c2=O)cc1 | 11 mm | 2.9 µg/mL (≈ 4.88 µM) |  | 11 mm | 50 µg/mL (≈ 84.1 µM) | > 50 µg/mL | 25 µg/mL (≈ 42.1 µM) | 9 mm | 10 mm | > 50 µg/mL | 9 mm | 9 mm | 17 mm | > 50 µg/mL | > 50 µg/mL | 17 mm | 4.5 µg/mL (≈ 7.57 µM) | 
7 | CCOC(=O)c1ccc(-n2c(-c3ccccc3)nc3c(Br)cc(Br)cc3c2=O)cc1 | 14 mm | 3.12 µg/mL (≈ 5.92 µM) |  | 12 mm | 50 µg/mL (≈ 94.7 µM) | 1.56 µg/mL (≈ 2.95 µM) |  | 17 mm |  | 50 µg/mL (≈ 94.7 µM) | 9 mm | 11 mm | 16 mm | 25 µg/mL (≈ 47.3 µM) | 50 µg/mL (≈ 94.7 µM) | 10 mm | 25 µg/mL (≈ 47.3 µM) | inactive
8 | NNC(=O)c1ccc(-n2c(-c3ccccc3)nc3c(Br)cc(Br)cc3c2=O)cc1 | 11 mm | 50 µg/mL (≈ 97.2 µM) |  | 13 mm | 25 µg/mL (≈ 48.6 µM) | > 50 µg/mL |  | 10 mm |  | > 50 µg/mL | 12 mm | 10 mm | 11 mm | 50 µg/mL (≈ 97.2 µM) | 25 µg/mL (≈ 48.6 µM) | 15 mm | 18.5 µg/mL (≈ 36 µM) | inactive
9 | CC1=NN(C(=O)c2ccc(-n3c(-c4ccccc4)nc4c(Br)cc(Br)cc4c3=O)cc2)C(=O)C1 | 16 mm | 30 µg/mL (≈ 51.7 µM) |  | 12 mm | > 50 µg/mL | 40 µg/mL (≈ 68.9 µM) | 50 µg/mL (≈ 86.2 µM) | 11 mm | 9 mm |  | 11 mm |  | 14 mm | 6 µg/mL (≈ 10.3 µM) | 50 µg/mL (≈ 86.2 µM) | 20 mm | 2.5 µg/mL (≈ 4.31 µM) | 
10 | O=C(N/N=C/c1ccccc1)c1ccc(-n2c(-c3ccccc3)nc3c(Br)cc(Br)cc3c2=O)cc1 | 13 mm | > 50 µg/mL |  | 12 mm | 30 µg/mL (≈ 49.8 µM) | 25 µg/mL (≈ 41.5 µM) |  | 12 mm |  | 45 µg/mL (≈ 74.7 µM) | 12 mm | 11 mm | 10 mm | 35 µg/mL (≈ 58.1 µM) | 50 µg/mL (≈ 83 µM) | 10 mm | 25 µg/mL (≈ 41.5 µM) | inactive
11 | Cc1cc(C)n(C(=O)c2ccc(-n3c(-c4ccccc4)nc4c(Br)cc(Br)cc4c3=O)cc2)n1 | 15 mm | 20 µg/mL (≈ 34.6 µM) | inactive | 12 mm | 25 µg/mL (≈ 43.2 µM) | 50 µg/mL (≈ 86.5 µM) | 50 µg/mL (≈ 86.5 µM) | 10 mm | 9 mm |  | 13 mm |  | 14 mm | 12.5 µg/mL (≈ 21.6 µM) | 30 µg/mL (≈ 51.9 µM) |  |  | 
